Reference: ChEMBL document CHEMBL3351833, “Synthesis and Biological Evaluation of Pyrazolo[1,5-a]pyrimidine Compounds as Potent and Selective Pim-1 Inhibitors” (ACS Med Chem Lett, 2015)
Blank lines part the entries; values can stand above or below the compound they belong to.

Columns and labels:
[1] = target: Serine/threonine-protein kinase pim-2 (Homo sapiens, UniProt Q9P1W9); experiment: Inhibition of Pim2 (unknown origin) using luciferase-luciferin based ATP detection reagent by Kinase-Glo assay
Serine/threonine-protein kinase pim-2, sequence (Q9P1W9 whole entry): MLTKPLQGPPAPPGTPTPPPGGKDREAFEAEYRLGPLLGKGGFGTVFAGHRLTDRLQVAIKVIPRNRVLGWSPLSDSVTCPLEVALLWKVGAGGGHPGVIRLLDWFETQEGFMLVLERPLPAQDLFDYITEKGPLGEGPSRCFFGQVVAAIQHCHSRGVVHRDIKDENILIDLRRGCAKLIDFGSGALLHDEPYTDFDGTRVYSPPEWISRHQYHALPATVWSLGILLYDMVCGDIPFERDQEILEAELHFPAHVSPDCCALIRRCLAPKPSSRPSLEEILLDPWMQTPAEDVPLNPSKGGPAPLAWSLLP

[2] = target: Voltage-gated inwardly rectifying potassium channel KCNH2 (Homo sapiens, UniProt Q12809); experiment: Inhibition of human ERG expressed in CHO cells by automated patch clamp method; assay type: cell-based
Voltage-gated inwardly rectifying potassium channel KCNH2, sequence (Q12809 whole entry): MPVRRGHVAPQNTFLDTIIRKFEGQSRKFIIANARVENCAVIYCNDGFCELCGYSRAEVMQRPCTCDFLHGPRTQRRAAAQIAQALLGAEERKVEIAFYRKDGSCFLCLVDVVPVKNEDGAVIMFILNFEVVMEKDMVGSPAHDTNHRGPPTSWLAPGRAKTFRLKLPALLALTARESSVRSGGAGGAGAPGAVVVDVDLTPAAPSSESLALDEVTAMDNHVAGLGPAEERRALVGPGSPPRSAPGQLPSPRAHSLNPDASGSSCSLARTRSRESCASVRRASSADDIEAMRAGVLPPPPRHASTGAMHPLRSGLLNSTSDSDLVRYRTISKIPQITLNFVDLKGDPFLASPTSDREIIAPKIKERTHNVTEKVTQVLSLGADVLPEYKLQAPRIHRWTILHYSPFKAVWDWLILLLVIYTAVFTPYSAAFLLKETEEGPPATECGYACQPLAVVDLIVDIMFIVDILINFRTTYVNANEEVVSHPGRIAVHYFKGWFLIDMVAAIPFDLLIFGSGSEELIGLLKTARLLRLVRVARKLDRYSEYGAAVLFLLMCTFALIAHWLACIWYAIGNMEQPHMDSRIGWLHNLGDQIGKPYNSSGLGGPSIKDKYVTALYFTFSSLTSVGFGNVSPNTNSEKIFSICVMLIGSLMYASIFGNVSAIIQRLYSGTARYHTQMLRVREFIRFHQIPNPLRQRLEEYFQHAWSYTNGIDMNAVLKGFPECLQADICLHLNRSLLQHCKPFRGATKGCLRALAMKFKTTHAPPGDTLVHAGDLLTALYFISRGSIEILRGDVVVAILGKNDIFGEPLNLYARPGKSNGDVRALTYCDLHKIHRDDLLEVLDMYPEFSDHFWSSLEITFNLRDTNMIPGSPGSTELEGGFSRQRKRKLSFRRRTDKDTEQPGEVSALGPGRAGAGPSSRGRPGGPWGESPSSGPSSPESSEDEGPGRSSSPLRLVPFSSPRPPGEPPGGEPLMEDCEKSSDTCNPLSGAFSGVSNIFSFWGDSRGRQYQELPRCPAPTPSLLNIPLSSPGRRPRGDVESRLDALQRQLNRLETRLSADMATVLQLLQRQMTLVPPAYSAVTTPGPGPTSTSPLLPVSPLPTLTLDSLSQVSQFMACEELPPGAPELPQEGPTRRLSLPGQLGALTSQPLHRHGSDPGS

[3] = target: T1, Receptor-type tyrosine-protein kinase FLT3 (Homo sapiens, UniProt P36888); experiment: Inhibition of human Flt3 (unknown origin)
T1 sequence (P36888 whole entry): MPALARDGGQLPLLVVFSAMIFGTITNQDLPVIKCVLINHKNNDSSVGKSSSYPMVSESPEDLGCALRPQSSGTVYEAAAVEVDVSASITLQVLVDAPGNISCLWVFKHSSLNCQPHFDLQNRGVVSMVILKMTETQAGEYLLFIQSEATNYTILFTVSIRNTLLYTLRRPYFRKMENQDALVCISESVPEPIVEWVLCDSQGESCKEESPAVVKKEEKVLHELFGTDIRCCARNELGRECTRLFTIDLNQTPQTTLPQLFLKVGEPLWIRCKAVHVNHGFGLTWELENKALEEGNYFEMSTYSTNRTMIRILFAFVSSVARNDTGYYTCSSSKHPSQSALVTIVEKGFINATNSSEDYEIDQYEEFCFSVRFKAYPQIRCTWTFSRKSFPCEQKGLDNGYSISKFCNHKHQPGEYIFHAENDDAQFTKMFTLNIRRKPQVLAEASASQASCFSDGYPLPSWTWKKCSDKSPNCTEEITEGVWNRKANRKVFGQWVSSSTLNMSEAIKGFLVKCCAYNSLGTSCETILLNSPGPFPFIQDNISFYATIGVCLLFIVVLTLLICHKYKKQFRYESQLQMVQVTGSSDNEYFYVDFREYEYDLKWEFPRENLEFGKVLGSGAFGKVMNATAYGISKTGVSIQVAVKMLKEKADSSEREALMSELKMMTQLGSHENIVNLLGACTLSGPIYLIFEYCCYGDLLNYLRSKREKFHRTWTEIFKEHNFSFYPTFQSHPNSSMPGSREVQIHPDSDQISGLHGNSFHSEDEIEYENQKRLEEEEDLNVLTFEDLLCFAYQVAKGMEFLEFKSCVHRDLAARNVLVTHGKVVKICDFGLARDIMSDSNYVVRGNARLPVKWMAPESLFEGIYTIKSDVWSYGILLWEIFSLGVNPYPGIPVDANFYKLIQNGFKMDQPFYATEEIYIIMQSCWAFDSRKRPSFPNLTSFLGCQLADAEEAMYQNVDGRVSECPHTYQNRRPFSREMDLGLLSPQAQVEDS

[4] = Growth inhibition of human UM-UC-3 cells after 24 hrs by Clonogenic cell survival assay; assay type: functional, cell-based; conditions: UMUC3, 24 h
Procedure, shortened: (§1)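 Two-dimensional colony formation (clonogenic survival) of human UM-UC-3 bladder carcinoma and HSC-3 oral squamous carcinoma cells, assessing the cytostatic effect on colony growth.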

[5] = Growth inhibition of human HSC3 cells after 24 hrs by Clonogenic cell survival assay; assay type: functional, cell-based; conditions: HSC-3, 24 h; procedure, shortened: as §1
[6] = target: T2, Serine/threonine-protein kinase pim-1 (Homo sapiens, UniProt P11309); experiment: Inhibition of Pim1 (unknown origin) using luciferase-luciferin based ATP detection reagent at 1 uM by Kinase-Glo assay
Target sequence in this assay (P11309 whole entry, looked up): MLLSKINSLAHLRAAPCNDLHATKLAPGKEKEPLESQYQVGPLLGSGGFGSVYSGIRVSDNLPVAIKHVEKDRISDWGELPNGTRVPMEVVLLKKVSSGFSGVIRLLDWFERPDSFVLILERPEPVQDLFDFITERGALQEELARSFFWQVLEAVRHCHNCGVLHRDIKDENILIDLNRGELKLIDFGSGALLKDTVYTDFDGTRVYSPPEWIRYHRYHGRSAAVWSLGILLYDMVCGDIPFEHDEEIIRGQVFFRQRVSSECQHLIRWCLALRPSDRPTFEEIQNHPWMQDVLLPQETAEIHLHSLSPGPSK

[7] = target: NT-3 growth factor receptor (Homo sapiens) (UniProt Q16288); experiment: Inhibition of TRKC (unknown origin) at 1 uM
[8] = target: BDNF/NT-3 growth factors receptor (Homo sapiens) (UniProt Q16620); experiment: Inhibition of TRKB (unknown origin) at 1 uM
[9] = target: Tyrosine-protein kinase Lck (Homo sapiens) (UniProt P06239); experiment: Inhibition of LCK (unknown origin) at 1 uM
Tyrosine-protein kinase Lck (Homo sapiens), sequence (P06239 2-509 limits assumed): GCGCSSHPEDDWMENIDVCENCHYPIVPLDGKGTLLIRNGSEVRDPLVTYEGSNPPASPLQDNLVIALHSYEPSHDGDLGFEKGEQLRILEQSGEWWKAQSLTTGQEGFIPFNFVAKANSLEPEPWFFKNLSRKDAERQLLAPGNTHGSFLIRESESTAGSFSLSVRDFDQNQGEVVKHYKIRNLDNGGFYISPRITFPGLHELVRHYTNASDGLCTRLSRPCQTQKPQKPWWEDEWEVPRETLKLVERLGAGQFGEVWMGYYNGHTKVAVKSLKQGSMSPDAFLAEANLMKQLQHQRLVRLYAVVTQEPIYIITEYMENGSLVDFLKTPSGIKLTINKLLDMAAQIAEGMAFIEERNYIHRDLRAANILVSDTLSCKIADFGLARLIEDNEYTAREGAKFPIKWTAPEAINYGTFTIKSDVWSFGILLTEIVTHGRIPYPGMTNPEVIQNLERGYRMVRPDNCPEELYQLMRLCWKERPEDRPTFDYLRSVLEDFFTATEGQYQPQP

[10] = target: T3, Serine/threonine-protein kinase haspin (Homo sapiens) (UniProt Q8TF76); experiment: Inhibition of Haspin (unknown origin) at 1 uM
T3 sequence (whole entry): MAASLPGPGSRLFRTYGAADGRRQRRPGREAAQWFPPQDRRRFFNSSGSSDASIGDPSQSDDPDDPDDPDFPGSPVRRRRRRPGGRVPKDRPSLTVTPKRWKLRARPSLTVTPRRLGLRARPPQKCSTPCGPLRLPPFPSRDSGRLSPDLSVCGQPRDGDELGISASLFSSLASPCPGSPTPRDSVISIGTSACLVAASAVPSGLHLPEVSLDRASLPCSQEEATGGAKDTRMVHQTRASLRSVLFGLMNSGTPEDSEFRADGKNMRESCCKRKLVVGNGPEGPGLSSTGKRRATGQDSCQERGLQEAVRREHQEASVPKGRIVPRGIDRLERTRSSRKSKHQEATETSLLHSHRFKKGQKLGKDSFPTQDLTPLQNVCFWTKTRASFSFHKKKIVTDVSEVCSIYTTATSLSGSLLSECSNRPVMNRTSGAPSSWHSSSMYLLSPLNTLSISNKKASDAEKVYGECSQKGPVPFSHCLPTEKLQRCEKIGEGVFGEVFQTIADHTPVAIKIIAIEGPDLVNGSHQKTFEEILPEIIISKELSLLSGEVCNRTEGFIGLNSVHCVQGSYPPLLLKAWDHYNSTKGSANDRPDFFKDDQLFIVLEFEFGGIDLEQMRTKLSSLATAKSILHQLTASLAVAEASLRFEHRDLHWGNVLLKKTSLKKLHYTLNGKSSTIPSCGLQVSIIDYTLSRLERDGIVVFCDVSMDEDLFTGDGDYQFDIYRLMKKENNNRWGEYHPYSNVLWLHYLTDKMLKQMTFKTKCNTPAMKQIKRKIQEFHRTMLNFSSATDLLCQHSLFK

[11] = target: T4, Muscle, skeletal receptor tyrosine-protein kinase (Homo sapiens) (UniProt O15146); experiment: Inhibition of MUSK (unknown origin) at 1 uM
T4 sequence (whole entry): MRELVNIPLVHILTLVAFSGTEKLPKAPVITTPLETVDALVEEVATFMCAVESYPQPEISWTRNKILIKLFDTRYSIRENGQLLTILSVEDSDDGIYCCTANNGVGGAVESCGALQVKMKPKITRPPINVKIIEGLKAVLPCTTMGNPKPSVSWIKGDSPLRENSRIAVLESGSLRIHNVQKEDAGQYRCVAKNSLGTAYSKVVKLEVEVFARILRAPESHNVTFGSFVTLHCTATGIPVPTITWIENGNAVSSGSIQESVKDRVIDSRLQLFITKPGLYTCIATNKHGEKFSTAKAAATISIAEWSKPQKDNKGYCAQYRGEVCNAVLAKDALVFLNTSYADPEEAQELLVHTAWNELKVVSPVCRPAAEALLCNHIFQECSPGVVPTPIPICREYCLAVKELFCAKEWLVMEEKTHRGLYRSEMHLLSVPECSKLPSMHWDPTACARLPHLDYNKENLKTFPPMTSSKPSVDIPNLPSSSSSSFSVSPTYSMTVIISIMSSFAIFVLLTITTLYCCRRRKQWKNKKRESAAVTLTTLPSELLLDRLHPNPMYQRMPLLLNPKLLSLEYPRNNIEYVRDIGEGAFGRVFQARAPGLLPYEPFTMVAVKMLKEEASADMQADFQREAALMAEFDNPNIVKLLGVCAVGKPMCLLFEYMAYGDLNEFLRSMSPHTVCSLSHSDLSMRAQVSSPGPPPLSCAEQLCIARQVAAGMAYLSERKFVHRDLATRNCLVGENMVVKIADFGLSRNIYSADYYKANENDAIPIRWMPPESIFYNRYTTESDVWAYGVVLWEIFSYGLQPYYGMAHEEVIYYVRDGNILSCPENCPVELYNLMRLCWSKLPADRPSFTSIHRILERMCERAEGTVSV

[12] = target: High affinity nerve growth factor receptor (Homo sapiens) (UniProt P04629); experiment: Inhibition of TRKA (unknown origin) at 1 uM
High affinity nerve growth factor receptor (Homo sapiens), sequence (P04629 33-796 limits assumed): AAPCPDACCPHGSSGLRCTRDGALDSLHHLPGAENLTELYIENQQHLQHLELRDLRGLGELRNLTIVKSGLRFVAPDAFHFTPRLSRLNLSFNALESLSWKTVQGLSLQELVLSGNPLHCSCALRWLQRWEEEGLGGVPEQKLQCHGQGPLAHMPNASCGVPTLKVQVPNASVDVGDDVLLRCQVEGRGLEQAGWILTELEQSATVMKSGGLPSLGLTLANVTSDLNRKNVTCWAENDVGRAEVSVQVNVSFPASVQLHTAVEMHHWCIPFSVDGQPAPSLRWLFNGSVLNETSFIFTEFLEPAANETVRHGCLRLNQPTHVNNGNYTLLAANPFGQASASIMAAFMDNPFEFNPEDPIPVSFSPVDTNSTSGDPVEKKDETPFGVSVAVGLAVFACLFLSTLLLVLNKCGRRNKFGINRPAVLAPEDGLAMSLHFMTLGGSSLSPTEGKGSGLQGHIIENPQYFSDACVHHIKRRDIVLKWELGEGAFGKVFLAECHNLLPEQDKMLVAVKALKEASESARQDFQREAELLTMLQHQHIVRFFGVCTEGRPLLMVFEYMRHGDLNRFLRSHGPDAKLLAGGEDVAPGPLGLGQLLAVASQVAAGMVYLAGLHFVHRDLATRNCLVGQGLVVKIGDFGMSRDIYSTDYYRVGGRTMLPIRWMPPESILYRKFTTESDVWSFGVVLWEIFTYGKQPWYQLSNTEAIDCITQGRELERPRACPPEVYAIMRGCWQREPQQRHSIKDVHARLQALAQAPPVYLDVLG

[13] = target: T5, Homeodomain-interacting protein kinase 4 (Homo sapiens) (UniProt Q8NE63); experiment: Inhibition of HIPK4 (unknown origin) at 1 uM
T5 sequence (whole entry): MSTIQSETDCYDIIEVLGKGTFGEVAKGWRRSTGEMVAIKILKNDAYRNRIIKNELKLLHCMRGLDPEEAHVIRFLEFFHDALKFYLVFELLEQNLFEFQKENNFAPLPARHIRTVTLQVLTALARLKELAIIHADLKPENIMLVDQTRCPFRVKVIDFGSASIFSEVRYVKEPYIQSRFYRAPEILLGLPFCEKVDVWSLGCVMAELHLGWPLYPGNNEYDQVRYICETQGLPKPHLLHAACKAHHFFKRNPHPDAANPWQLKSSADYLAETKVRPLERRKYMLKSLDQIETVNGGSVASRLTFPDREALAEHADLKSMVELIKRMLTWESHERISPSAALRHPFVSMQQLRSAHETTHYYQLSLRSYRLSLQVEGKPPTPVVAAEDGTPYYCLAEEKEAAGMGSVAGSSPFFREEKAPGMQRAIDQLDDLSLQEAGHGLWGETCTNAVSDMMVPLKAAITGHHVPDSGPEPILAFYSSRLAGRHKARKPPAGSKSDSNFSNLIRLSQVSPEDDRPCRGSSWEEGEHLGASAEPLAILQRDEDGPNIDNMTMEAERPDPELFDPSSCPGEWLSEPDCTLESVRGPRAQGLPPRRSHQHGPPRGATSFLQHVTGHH

[14] = target: Tyrosine-protein kinase Yes (Homo sapiens) (UniProt P07947); experiment: Inhibition of YES1 (unknown origin) at 1 uM
Tyrosine-protein kinase Yes (Homo sapiens), sequence (P07947 2-543 limits assumed): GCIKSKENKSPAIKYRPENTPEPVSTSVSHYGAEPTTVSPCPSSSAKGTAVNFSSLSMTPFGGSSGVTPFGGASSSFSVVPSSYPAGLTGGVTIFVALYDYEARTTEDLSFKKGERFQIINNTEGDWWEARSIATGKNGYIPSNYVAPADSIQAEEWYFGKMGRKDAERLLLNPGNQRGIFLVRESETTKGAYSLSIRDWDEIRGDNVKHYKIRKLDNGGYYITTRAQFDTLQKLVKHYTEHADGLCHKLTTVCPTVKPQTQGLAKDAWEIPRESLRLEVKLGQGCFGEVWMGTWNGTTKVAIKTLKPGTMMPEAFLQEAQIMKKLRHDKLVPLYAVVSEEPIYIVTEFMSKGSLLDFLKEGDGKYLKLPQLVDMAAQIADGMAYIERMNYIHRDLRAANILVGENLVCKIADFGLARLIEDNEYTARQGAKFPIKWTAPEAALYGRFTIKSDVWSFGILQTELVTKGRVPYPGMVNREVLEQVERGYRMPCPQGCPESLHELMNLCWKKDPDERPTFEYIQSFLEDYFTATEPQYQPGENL

[15] = target: Casein kinase II subunit alpha (Homo sapiens) (UniProt P68400); experiment: Inhibition of CK2a (unknown origin) at 1 uM
[16] = target: Homeodomain-interacting protein kinase 2 (Homo sapiens) (UniProt Q9H2X6); experiment: Inhibition of HIPK2 (unknown origin) at 1 uM
[17] = target: Tyrosine-protein kinase Fyn (Homo sapiens) (UniProt P06241); experiment: Inhibition of FYN (unknown origin) at 1 uM
[18] = target: Tyrosine-protein kinase JAK2 (Homo sapiens) (UniProt O60674); experiment: Inhibition of JAK2 (unknown origin) at 1 uM
Tyrosine-protein kinase JAK2 (Homo sapiens), sequence (O60674 whole entry): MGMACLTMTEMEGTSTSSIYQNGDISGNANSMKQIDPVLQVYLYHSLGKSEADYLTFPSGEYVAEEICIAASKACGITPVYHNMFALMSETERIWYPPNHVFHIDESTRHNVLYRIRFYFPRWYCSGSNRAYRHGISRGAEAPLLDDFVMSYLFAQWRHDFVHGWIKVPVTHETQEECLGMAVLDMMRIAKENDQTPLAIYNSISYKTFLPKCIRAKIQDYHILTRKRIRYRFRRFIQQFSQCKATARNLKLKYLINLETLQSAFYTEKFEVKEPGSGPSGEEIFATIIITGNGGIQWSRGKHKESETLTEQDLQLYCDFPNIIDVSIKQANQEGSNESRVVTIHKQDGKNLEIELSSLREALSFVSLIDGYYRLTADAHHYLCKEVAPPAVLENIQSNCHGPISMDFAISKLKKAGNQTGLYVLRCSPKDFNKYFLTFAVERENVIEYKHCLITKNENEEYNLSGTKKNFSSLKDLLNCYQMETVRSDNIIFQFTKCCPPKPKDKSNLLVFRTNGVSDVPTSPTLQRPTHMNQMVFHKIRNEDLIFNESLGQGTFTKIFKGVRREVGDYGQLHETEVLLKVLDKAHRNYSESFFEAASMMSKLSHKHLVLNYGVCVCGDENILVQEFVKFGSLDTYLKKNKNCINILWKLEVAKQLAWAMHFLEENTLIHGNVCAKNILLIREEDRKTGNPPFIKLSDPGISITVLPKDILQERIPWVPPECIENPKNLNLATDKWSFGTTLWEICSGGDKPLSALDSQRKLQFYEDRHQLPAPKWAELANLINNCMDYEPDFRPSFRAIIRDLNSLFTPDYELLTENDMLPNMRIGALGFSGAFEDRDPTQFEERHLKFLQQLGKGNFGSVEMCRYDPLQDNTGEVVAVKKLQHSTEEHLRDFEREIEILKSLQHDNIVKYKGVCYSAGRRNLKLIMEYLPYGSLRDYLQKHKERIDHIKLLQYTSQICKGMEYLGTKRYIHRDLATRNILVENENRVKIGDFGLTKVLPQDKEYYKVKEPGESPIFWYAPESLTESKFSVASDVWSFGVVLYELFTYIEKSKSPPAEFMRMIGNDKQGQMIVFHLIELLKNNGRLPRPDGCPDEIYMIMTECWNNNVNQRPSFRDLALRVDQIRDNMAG

[19] = target: Macrophage colony-stimulating factor 1 receptor (Homo sapiens) (UniProt P07333); experiment: Inhibition of FMS (unknown origin) at 1 uM
[20] = target: Proto-oncogene tyrosine-protein kinase Src (Homo sapiens) (UniProt P12931); experiment: Inhibition of c-Src (unknown origin) at 1 uM
[21] = target: Receptor-type tyrosine-protein kinase FLT3 (Homo sapiens) (UniProt P36888); conditions: 1 uM
[22] = target: T2, Serine/threonine-protein kinase pim-1; experiment: Inhibition of Pim1 (unknown origin) using luciferase-luciferin based ATP detection reagent by Kinase-Glo assay
Target sequence in this assay (P11309 whole entry): as the sequence (P11309 whole entry, looked up) above

- IC50 ([1]; read-out: IC50): 2070 nM
Structure (SMILES): O=S1(=O)CCC(CNc2ccn3ncc(-c4cccc(Cl)c4)c3n2)CC1

- IC50 ([1]; read-out: IC50): 639 nM
Structure (SMILES): C[C@]1(O)CC[C@H](Nc2ccn3ncc(-c4cccc(C(F)(F)F)c4)c3n2)CC1

- IC50 ([1]; read-out: IC50): 2000 nM
Structure (SMILES): N[C@H]1CCCN(c2ccn3ncc(-c4cccc(Cl)c4)c3n2)C1

- IC50 ([1]; read-out: IC50): 228 nM
- IC50 [3]: 125 nM
- inhibition [6]: > 98%
- inhibition [7]: 96%
- inhibition [8]: > 90%
- inhibition [9]: > 80%
- inhibition [10]: > 80%
- inhibition [11]: > 80%
- inhibition [12]: > 80%
- inhibition [13]: > 80%
- inhibition [14]: > 50%
- inhibition [15]: > 50%
- inhibition [16]: > 50%
- inhibition [17]: > 50%
- inhibition [18]: > 50%
- inhibition [19]: > 50%
- inhibition [20]: > 50%
- inhibition [21]: > 90%
Structure (SMILES): CC(C)(O)[C@H]1CC[C@H](Nc2ccn3ncc(-c4cccc(Cl)c4)c3n2)CC1
- IC50 [2]: > 30 µM
- EC50 [4]: 914 nM
- EC50 [5]: 600 nM

- IC50 ([1]; read-out: IC50): 282 nM
- IC50 [3]: 53 nM
Structure (SMILES): O[C@H]1CC[C@H](Nc2ccn3ncc(-c4cccc(C(F)(F)F)c4)c3n2)CC1

- IC50 ([1]; read-out: IC50): 1640 nM
Structure (SMILES): Clc1cccc(-c2cnn3ccc(NCC4CCOCC4)nc23)c1

- IC50 ([1]; read-out: IC50): 732 nM
Structure (SMILES): N[C@H]1CC[C@H](Nc2ccn3ncc(-c4cccc(Cl)c4)c3n2)CC1

- IC50 ([22]; read-out: IC50): 149 nM
- IC50 ([1]; read-out: IC50): 1970 nM
Structure (SMILES): FC(F)(F)c1cccc(-c2cnn3ccc(NCC4CCOCC4)nc23)c1

- IC50 ([1]; read-out: IC50): 1260 nM
Structure (SMILES): C[C@]1(O)CC[C@H](Nc2ccn3ncc(-c4cccc(Cl)c4)c3n2)CC1

- IC50 [22]: Not Active
- IC50 [1]: Not Active
Structure (SMILES): O=S1(=O)CCC(Nc2ccn3ncc(-c4cccc(C(F)(F)F)c4)c3n2)CC1

- IC50 ([1]; read-out: IC50): 506 nM
Structure (SMILES): O[C@H]1CC[C@H](Nc2ccn3ncc(-c4cccc(Cl)c4)c3n2)CC1

- IC50 ([1]; read-out: IC50): 6020 nM
Structure (SMILES): O=S1(=O)CCC(CNc2ccn3ncc(-c4cccc(C(F)(F)F)c4)c3n2)CC1
